Results from different studies.
Protocols differ between the studies behind these lines.
Target: Mitogen-activated protein kinase kinase kinase 3 (MAP3K3, Homo sapiens, UniProt Q99759)
Sequence (Q99759 1-626, as in one of the studies): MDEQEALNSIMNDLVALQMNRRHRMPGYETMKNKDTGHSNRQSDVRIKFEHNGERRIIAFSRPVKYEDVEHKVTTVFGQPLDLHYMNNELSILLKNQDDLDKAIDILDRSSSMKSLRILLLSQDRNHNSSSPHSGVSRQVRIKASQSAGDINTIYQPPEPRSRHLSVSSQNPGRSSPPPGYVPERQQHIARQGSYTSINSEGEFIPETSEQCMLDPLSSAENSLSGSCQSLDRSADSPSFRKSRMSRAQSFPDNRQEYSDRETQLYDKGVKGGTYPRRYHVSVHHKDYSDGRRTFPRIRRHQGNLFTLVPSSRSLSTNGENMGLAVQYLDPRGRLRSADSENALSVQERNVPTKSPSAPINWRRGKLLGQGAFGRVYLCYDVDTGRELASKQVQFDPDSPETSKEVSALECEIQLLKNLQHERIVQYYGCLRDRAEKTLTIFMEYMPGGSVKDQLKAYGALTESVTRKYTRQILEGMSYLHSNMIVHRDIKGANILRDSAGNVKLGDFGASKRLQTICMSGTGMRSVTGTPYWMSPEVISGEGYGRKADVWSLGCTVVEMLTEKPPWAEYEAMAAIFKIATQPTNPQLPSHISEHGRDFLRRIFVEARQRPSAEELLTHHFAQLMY

Compound	assay	setting	endpoint	value
Cc1nc(C2CCN(C(=O)c3ccc(OC(F)(F)F)cc3N)CC2)c2ncc(N3CCN(C)CC3)cc2n1	cell-free assay, competition with immobilised ligand	1 µM	remaining binding	92%
CN1CC(Oc2cnc(C#N)cc2-c2ccn3nc(NC(=O)C4CC4)cc3c2)C1	enzyme activity, inhibitor	1 µM	inhibition	3%
C[C@H](c1ccc(F)cc1)N(Cc1cccc(C(=O)O)c1)C(=O)c1cnc2ccccc2c1	cell-free assay, competition with immobilised ligand	1 µM	remaining binding	100%
O=C(Nc1cnn(-c2csc(C(=O)NC3COC3)c2)c1)Nc1c(F)cccc1Cl	enzyme activity, inhibitor	5 µM	remaining activity	81.9%
CC(C)(C)c1nc(-c2cccc(NS(=O)(=O)c3c(F)cccc3F)c2F)c(-c2ccnc(N)n2)s1	enzyme activity, inhibitor, radiometric	1 µM	remaining activity	96%
CCOc1cc(-c2nncn2C)ccc1Nc1ncc2cc(C)nc(NCC(C)(C)C)c2n1	cell-free assay, TR-FRET	1 µM	inhibition	≤ 15%
Cn1cc(Cl)c2c(Oc3c(F)cc(Nc4cc(Cl)nc(N)n4)cc3F)ccnc21	cell-free assay, competition with immobilised ligand	0.1 µM	remaining binding	90%
COc1ccc(F)cc1C(=O)NCc1ccc(-c2nn([C@@H](C)C(F)(F)F)c(N)c2C(N)=O)cc1	target engagement in cells, inhibitor, chemoproteomics	10 µM	inhibition	-38.5%
CN(c1ccnc(CNc2nc(Nc3ccc4c(c3)CC(=O)N4)ncc2C(F)(F)F)n1)S(C)(=O)=O	cell-free assay, competition with immobilised ligand	1 µM	remaining binding	44%
COc1cc2c(N3CCN(C(=O)Nc4ccc(OC(C)C)cc4)CC3)ncnc2cc1OCCCN1CCCCC1	cell-free assay	0.5 µM	remaining signal	106%
Cc1sc(C(=O)NC2COC2)cc1-n1cc(NC(=O)Nc2c(F)cccc2Cl)cn1	enzyme activity, inhibitor	10 µM	remaining activity	113%
COc1cc(Nc2c(C#N)cnc3cc(OCCCN4CCN(C)CC4)c(OC)cc23)c(Cl)cc1Cl	cell-free assay	0.5 µM	remaining signal	11.8%
CN([C@@H]1CCc2c(CC(=O)O)c3cc(S(C)(=O)=O)ccc3n2C1)S(=O)(=O)c1ccc(F)cc1	cell-free assay, competition with immobilised ligand	1 µM	remaining binding	85%
Cc1ccc(C(=O)NCc2ccsc2)cc1C#Cc1cn(C(C)C)c2ncnc(N)c12	enzyme activity, inhibitor	1 µM	activity vs control	70%
CS(=O)(=O)CCNCc1ccc(-c2ccc3ncnc(Nc4ccc(OCc5cccc(F)c5)c(Cl)c4)c3c2)o1	cell-free assay	0.5 µM	remaining signal	110%
CC(C)(O)[C@H]1CC[C@H](Nc2ccc3ncc(-c4cccc(C(F)(F)F)c4)n3n2)CC1	enzyme activity, inhibitor	1 µM	remaining activity	92.2%
